Bioassay records from PubChem.
CHRM5 agonist: agonists of human muscarinic M5 receptor (CHRM5); activation, % at 3 µM; 360,000 tested, 0.19% active; AID 624037; CHO-K1 hM5 cells, Fluo-8 calcium fluorescence; 0% DMSO wells, 100% maximal acetylcholine response;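 active means activation above the run's mean over test compounds plus 3 SD, cut at about 23% in these data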;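 further: signal is peak over basal fluorescence ratio across the kinetic read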
Target sequence (P08912 whole entry, looked up): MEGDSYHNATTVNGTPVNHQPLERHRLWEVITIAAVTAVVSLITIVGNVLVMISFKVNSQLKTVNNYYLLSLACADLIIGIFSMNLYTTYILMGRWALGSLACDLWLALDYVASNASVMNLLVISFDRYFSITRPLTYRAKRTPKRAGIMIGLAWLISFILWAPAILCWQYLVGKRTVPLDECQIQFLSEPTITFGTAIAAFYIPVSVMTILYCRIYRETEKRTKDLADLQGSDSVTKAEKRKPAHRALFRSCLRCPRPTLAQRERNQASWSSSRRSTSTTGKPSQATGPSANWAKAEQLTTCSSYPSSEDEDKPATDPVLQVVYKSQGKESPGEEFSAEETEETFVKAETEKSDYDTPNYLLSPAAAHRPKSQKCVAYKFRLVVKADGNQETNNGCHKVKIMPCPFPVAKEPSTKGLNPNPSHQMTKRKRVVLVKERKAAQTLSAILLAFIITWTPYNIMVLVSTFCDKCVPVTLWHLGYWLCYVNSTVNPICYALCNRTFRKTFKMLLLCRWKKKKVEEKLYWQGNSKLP
CHRM5 PAM: potentiates acetylcholine response at human M5 receptor | CHO-K1 hM5, Fluo-8 calcium, ACh EC20 PAM; 0% = ACh EC20, 100% = ACh EC100 | 360,000 tested, 0.3% active | AID 624038 | activation, % at 3 µM;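 active means activation above the run cutoff, the mean activation of all test compounds plus 3 SD, cut at about 18% in these data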
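Probe or stimulus: acetylcholine, EC20 level; Assay system: human M5 receptor in CHO-K1 cells; Schedule: compound preincubation 140 s before EC20 acetylcholine addition; Technique: intracellular calcium via Fluo-8 fluorescence; Dosing: single-point, 3 µM nominal; Read-out basis: percent activation from peak-over-basal fluorescence ratio, scaled EC20-to-EC100 acetylcholine; Repeats: one well per compound, no replicates.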
CHRM4 antagonist: antagonists of human muscarinic M4 receptor (CHRM4); 360,000 tested, 0.73% active; inhibition, % at 3 µM; P08173; CHO-hM4 cells, ACh EC80, Fluo-8 calcium fluorescence;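 active means inhibition above its plate's cutoff, the mean inhibition of sample wells plus 3 SD, cut at about 27% in these data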;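 further: 0% = acetylcholine EC80 with DMSO and 100% = DMSO without agonist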
M4 ag: CHRM4 agonism in calcium assay. CHO-K1 hM4/Gqi5, Fluo-8 calcium fluorescence; vehicle 0%, full acetylcholine response 100%. activation, % at 3 µM. AID 624127. 360,000 tested, 0.14% active. P08173;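 active means activation above the run mean over all test wells plus 3 SD, cut at about 32% in these data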;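 further: peak over basal fluorescence ratio per well then scaled between controls; 0% = DMSO wells and 100% = acetylcholine at EC100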
M4 PAM: positive allosteric modulators of human muscarinic M4 receptor | P08173 | CHO-K1 hM4/Gqi5, Fluo-8 calcium fluorescence, ACh EC20; 0% = ACh EC20, 100% = maximal ACh | activation, % at 3 µM | 360,000 tested, 0.4% active | AID 624126;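 active means activation above its plate's cutoff, the mean activation of sample wells plus 3 SD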
M5 antag: CHRM5 antagonism in calcium assay | P08912 | CHO-hM5 cells, Fluo-8 calcium fluorescence, ACh EC80 | inhibition, % at 3 µM | 360,000 tested, 0.59% active | AID 624040;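 active means inhibition above a per-plate cutoff, the mean of that plate's test compounds plus 3 SD, cut at about 27% in these data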;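 further: 0% = acetylcholine EC80 with DMSO and 100% = DMSO without agonist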
* marks the source's active call; other numbers are inactive results; ! = repeats disagree. An excerpt weighted towards active compounds, which were near 1.8% of everything screened.

SMILES	CHRM5 agonist	CHRM5 PAM	CHRM4 antagonist	M4 ag	M4 PAM	M5 antag
CC(=O)c1cccc(NC(=O)/C(=C\c2cccnc2)NC(=O)c2ccccc2)c1	0	-3	29*	0	-12	13
O=C(c1ccccc1)C1N=NCC1c1ccc(Cl)cc1 (stereo unspecified)	27*	-20	-3	1	3	33*
COc1ccc(NC(=O)CC2C(=O)N(CCc3ccccc3)C(=S)N2Cc2cccnc2)cc1 (stereo unspecified)	6	-6	27*	16	-10	10
C=CCn1c(=O)c(C(=O)Nc2ccccc2C)c(O)c2ccccc21	8	27*	-16	0	-4	-17
CC(C[N+](C)(C)C)OC(=O)C1(c2ccccc2)CCCC1 (stereo unspecified)	-22	-32	22	1	-44	42*
CC(=O)N1CCc2c(sc(NC(=O)CS(=O)(=O)c3ccc(F)cc3)c2C(N)=O)C1	-3	4	5	0	1	0
COC(=O)[C@]1(C)CCC[C@@]2(C)C3CC[C@]4(OC(C)=O)C[C@@]3(CCC21)CC4=O (stereo partly specified)	-1	-25	5	10	0	15
CC(C)CCn1nc(C(=O)OCC(=O)NC(C)c2ccccc2)c2ccccc2c1=O (stereo unspecified)	-3	2	1	0	-1	29*
O=C(NCc1cccnc1)Nc1cccc([N+](=O)[O-])c1	-5	-11	-3	1	-1	28*
COc1ccc(S(=O)(=O)N2CCC(C(=O)N3CCc4ccccc4C3)CC2)cc1	1	-2	-2	4	18	-8
Cc1ccc(NC(=O)CC(NCC2CCCO2)C(=O)O)cc1C (stereo unspecified)	-1	-3	-2	2	4	-8
CC(=O)Nc1cc(NC(C)=O)cc(C(=O)OCC(=O)c2ccc3c(c2)OCO3)c1	-4	11	-5	0	-7	-10
CC(C)S(=O)(=O)NC(=O)C1(C)CCN1C(=O)Cc1ccccc1 (stereo unspecified)	-1	-5	1	1	-1	29*
N#Cc1cccc(NC(=O)c2cc(C3CCCCN3C(=O)c3cccs3)on2)c1 (stereo unspecified)	2	0	0	7	-5	0
C#CCOC(=O)CCCC(=O)NCCCCCCCC	9	27*	-12	1	12	0
CN(c1ccccc1)S(=O)(=O)c1cccc(NS(=O)(=O)c2cccc(C(=O)O)c2)c1	4	23*	-7	-2	8	-9
Cc1cccc(NC(=S)N2CCN(S(C)(=O)=O)CC2)c1	-4	0	5	1	-1	3
CN(CC(=O)NCC(=O)Nc1ccc(F)cc1)C1CCS(=O)(=O)C1 (stereo unspecified)	0	2	1	0	2	1
CCOc1ncccc1C(=O)OCCCC(=O)c1ccc(Br)cc1	-6	-13	8	1	16	9
COc1ccc(NC(=O)Nc2cc(C)cc(C)c2)cn1	0	-10	4	5	-2	16
CCOCCc1nnc(NC(=O)Cc2ccccc2)s1	3	5	0	-1	12	-5
Cn1c(=O)c2c(nc(Oc3ccc4c(c3)OCO4)n2Cc2ccc(Cl)cc2)n(C)c1=O	1	33*	7	1	1	0
CCN(CC(=O)Nc1cc(Cl)ccc1C)C(=O)C1CCN(c2ncnc3sc(C)c(C)c23)CC1	2	-18	15	18	-13	27*
O=C(Nc1cccc(C(=O)O)c1)/C(=C\c1ccc2c(c1)OCO2)NC(=O)c1ccccc1Br	1	-2	-16	0	2	4
Cc1c(CCC(=O)O)c(=O)oc2cc3occ(-c4ccc(F)cc4)c3cc12	-1	35*	-12	1	5	38*
SMILES	CHRM5 agonist	CHRM5 PAM	CHRM4 antagonist	M4 ag	M4 PAM	M5 antag
CCc1cccc(CC)c1N1C(=O)COCC1=O	-1	-2	-3	0	-3	6
c1ccc(Nc2nc(-c3ccncc3)nc3ccccc23)cc1	0	-4	0	0	0	1
O=C1N[C@H](Cc2ccccc2)COC(=O)[C@H](Cc2ccc(F)cc2)C/C=C\C[C@@H]1CC(=O)N(CCO)Cc1ccccc1	1	-14	2	20	-9	10
C[N+]1(C)CCC(=C(c2ccccc2)c2ccccc2)CC1	-2	-19	100*	0	-17	99*
CN1CCC(N2CCN(C3CN(CCc4ccccc4)S(=O)(=O)C3)CC2)CC1 (stereo unspecified)	0	-3	-4	0	0	4
O=C(Nc1cc(Cl)ccc1-n1cncn1)C1CC1	-4	-1	-12	0	8	-3
CC(=O)O[C@]1(C(C)=O)CCC2C3C=C(C)C4=CC(=O)CC[C@]4(C)C3CC[C@@]21C (stereo partly specified)	-3	3	-22	1	1	-4
CCC(=O)N1CCCC1(C)C(=O)Nc1ccc2scnc2c1 (stereo unspecified)	0	0	-8	1	9	1
COc1ccc(NC(=O)c2[nH]ncc2[N+](=O)[O-])cc1	0	18*	-1	0	1	-9
CCOCC(=O)NC1CCc2cc(OC)c(OC)c(OC)c2-c2ccc(SC)c(=O)cc21 (stereo unspecified)	4	9	-9	1	7	-6
O=C(Cn1ncc2c([nH]c3ccccc32)c1=O)NCCc1ccccc1	0	12	0	1	19*	-5
COc1ccc(CCNC(=O)CN2CCN(Cc3ccccc3F)C2=O)cc1OC	2	5	10	0	14	7
O=C([C@H](Cc1ccccc1)N1C(=O)c2ccccc2C1=O)N1CCOCC1	-3	-1	-5	0	0	14
C=CCOC(=O)c1ccc(N2CCN(c3ccccc3)CC2)nc1	-4	3	-13	2	-1	7
C=C1C(=O)c2sccc2C(c2ccc(OC)c(OC)c2)C1COC(C)=O (stereo unspecified)	8	8	30*	4	-1	9
CC(=O)/C=C1\SC(CC(=O)O)C(=O)N1c1ccccc1 (stereo unspecified)	-1	12	-12	1	22*	-8
CCOc1ccc(NC(=O)c2cc3c(=O)n(C)c4ccccc4c3n2C)cc1	4	0	-1	1	3	-2
COc1ccc(N2C(=O)CSC23C(=O)N2CCCc4cccc3c42)cc1 (stereo unspecified)	-6	-18	75*	1	-28	52*
COc1ccc(Cl)cc1NC(=O)CN(C)C(=O)c1cc2c(s1)CCC(C)C2 (stereo unspecified)	3	-1	-7	1	4	3
CN(C)C=Nc1c(Br)cc(Br)c2nonc12	24*	-14	4	12	-1	15
